Source: PubChem (several laboratories)
Sampled rows, rich in hits. Any-hit rate of the full collection: about 3.7%.
OX1R antag-1: antagonists of human orexin 1 receptor (OX1R); Orexin/Hypocretin receptor type 1 (Homo sapiens), O43613; OX1R-expressing cells, FRET antagonist read-out; inhibition, % at 6.6 µM; actives 1.8% (n = 330,000); AID 485270, 2010; in the data active = inhibition mostly above about 38%, no sharp cut-off; inactive = mostly below about 40%;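 note: 0% = agonist challenge alone and 100% = reference antagonist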
CHO parental Ca: ATP-evoked calcium signal inhibitors, parental CHO, primary screen, counter-screen for OX1R antagonist project, cell-based, fluorescence, Fluo-8 calcium dye; parental CHO-K1, ATP-induced calcium, Fluo-8 fluorescence; inhibition, % at 5.6 µM; actives 0.63% (n = 330,000);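 active = inhibition above that plate's mean sample inhibition plus 3 SD, cut at about 26% in these data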;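 note: 0% = ATP-challenged DMSO wells and 100% = DMSO wells without ATP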
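Assay system: parental CHO cells; Read-out basis: percent inhibition of ATP-evoked calcium rise, normalized to controls; Benchmarks: ATP and no-ATP DMSO wells; Compound dosing: single nominal dose of 5.6 µM per compound; Signal: Fluo-8 calcium dye fluorescence; Also added: ATP as calcium-mobilizing challenge; Repeats: singlicate.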
EP2 modulator: EP2 receptor modulators, cAMP readout, primary screen, cell-based, HTRF cAMP, PGE2 stimulation. actives 0.83% (n = 260,000). EP2-expressing cells, cAMP HTRF FRET, PGE2 co-stimulation. Prostaglandin E2 receptor EP2 subtype (Homo sapiens), P43116. induction, % at 25 µM. AID 940, 2007;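 active = compounds whose cAMP rise, as percent of the full-agonist control response, exceeds 60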;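 note: rat C6 glioma line stably carrying human EP2 under a CMV promoter; the protocol text gives 20 µM as final concentration; 100% = response of wells given 1 µM PGE2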
Target sequence (P43116 whole entry, looked up): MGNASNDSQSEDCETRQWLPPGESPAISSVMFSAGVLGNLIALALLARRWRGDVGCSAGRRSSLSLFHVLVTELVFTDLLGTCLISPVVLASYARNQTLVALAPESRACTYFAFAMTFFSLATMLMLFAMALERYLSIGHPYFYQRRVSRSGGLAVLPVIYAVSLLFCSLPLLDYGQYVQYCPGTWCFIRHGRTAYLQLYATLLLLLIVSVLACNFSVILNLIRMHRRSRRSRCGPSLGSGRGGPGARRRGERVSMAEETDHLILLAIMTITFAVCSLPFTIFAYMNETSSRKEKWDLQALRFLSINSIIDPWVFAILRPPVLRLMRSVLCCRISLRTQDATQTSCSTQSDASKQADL
GPR7 antag: GPR7 receptor antagonists, primary screen, cell-based, fluorescence, single concentration | Neuropeptides B/W receptor type 1 (Homo sapiens), P48145 | GPR7-expressing cells, fluorescence antagonist assay | inhibition, % at 4.4 µM | actives 1.1% (n = 290,000) | AID 1861, 2009; in the data active = inhibition above about 16%, passing the limit was not always enough;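 note: cells stimulated with the agonist NPW; 0% = agonist with vehicle and 100% = vehicle without agonist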
OX1R antag-2: OX1R (HCRTR1) antagonists, primary screen, fluorescence, CHO/OX1R cells, Fluo-8 calcium, orexin A; Orexin/Hypocretin receptor type 1 (Homo sapiens), O43613; Fluo-8 calcium fluorescence; inhibition, % at 5 µM; actives 0.43% (n = 330,000);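 active = inhibition above its plate's threshold, mean inhibition of all tested compounds on the plate plus 3 SD, cut at about 37% in these data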;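 note: 0% = orexin A challenge wells and 100% = SB-334867-A antagonist wells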
EP2 antag: human EP2 receptor antagonists, primary screen, TR-FRET cAMP, C6 glioma cells. Prostaglandin E2 receptor EP2 subtype (Homo sapiens), P43116. C6 glioma cells expressing human EP2; cells stimulated with saturating PGE2. inhibition, % at 25 µM. actives 0.52% (n = 260,000). AID 1422, 2008;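 active = percent inhibition above 40 after rounding to a whole number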;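 note: rat C6 glioma host cells with rolipram phosphodiesterase inhibitor present; the protocol text gives 20 µM as final concentration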
An asterisk follows results filed as active; nt = no result shown.

SMILES	OX1R antag-1	CHO parental Ca	EP2 modulator	GPR7 antag	OX1R antag-2	EP2 antag
CNc1snc(C)c1C(=O)OC(C)C(=O)c1ccc(F)cc1 (stereo unspecified)	15	-20	nt	nt	-2	nt
CC(C)(C)c1ccc(NC(=O)Nc2ccc(F)cc2)cc1	29	62*	-58	24*	64*	8
Cc1cc(NC(=O)CN2C(=O)NC(C)(c3ccccc3Cl)C2=O)no1 (stereo unspecified)	-2	-10	nt	nt	-5	nt
C=CCn1c(COc2cccc(C)c2)nnc1SCC(=O)c1c[nH]c2c(CC)cccc12	-7	-9	20	-4	-11	3
O=C(COc1ccc(Br)cc1)Nc1ccncc1	22	10	9	2	18	12
O=C1NC(=Nc2ccc3ccccc3c2)S/C1=C/c1ccco1	42*	-13	-24	-4	5	2
COCCN1CCn2c(nc3cc([N+](=O)[O-])ccc32)C1	40*	-13	2	-6	-2	2
CC(=O)[C@H]1CC[C@H]2[C@@H]3CC=C4C[C@@H](O)CC[C@]4(C)[C@H]3CC[C@]12C	7	1	nt	nt	-6	nt
CCCn1c(SCC(=O)Nc2ccc(Cl)cc2F)nc(O)cc1=O	3	3	nt	nt	-7	nt
CCn1c2ccccc2c2nnc(SCc3ccccc3)nc21	40	32*	54	2	-29	13
Nc1nonc1N/N=C\c1ccccc1	13	4	-8	-8	-9	7
O=C1OCC2=C1C(c1ccc(F)cc1)c1cc3c(cc1N2)OCCO3 (stereo unspecified)	nt	nt	38	19*	nt	9
CSc1cccc(NC(=O)CCC(=O)O)c1	4	-6	33	-11	-5	5
Cn1c(N)c(N=Nc2ccc(S(N)(=O)=O)cc2)c(=O)n(C)c1=O	60*	14	0	-8	-4	9
COc1ccc(NC(=O)COn2nnc3ccc(Cl)cc32)cc1OC	21	-11	2	20	-19	nt
FC(F)(F)c1cccc(NC(=S)NCc2ccccn2)c1	13	-9	-27	20*	-5	3
CN(CC(=O)N1CCc2ccccc21)S(=O)(=O)c1cccc2cccnc12	60*	-1	0	-1	-4	23
CCN1C/C(=C/c2cccc([N+](=O)[O-])c2)C(=O)/C(=C/c2cccc([N+](=O)[O-])c2)C1	10	-2	-56	-11	-26	46*
Cc1ccc(C(C)NC(=O)/C(C#N)=C\c2c(C)[nH]c3ccccc23)cc1 (stereo unspecified)	18	33*	-56	7	-5	30
CCOC(=O)CC1CCCCN1C(=O)c1cc(COc2cccc3cnccc23)on1 (stereo unspecified)	48*	53*	nt	21	26	nt
O=C(Nc1ccccc1NS(=O)(=O)c1ccc(F)cc1)C1CCCC1	63*	-16	19	-7	2	2
N#Cc1c(-c2ccc(Cl)cc2)cc(-c2ccccc2)nc1SCC(=O)O	28	-8	nt	9	-20	nt
CC1=NN(C(N)=S)C(=O)C1N=Nc1ccc(S(N)(=O)=O)cc1 (stereo unspecified)	17	8	nt	-16	-10	nt
O=S(=O)(Nc1nc2ccccc2nc1N1CCc2ccccc2C1)c1ccc(Br)cc1	16	-20	5	-1	-26	7
O=Cc1ccccc1Oc1ccccc1	2	3	33	-15	2	16
SMILES	OX1R antag-1	CHO parental Ca	EP2 modulator	GPR7 antag	OX1R antag-2	EP2 antag
CCCCNC(=O)c1cc2c(=O)n3cccc(C)c3nc2n(Cc2ccncc2)c1=N	41*	-16	2	-19	-22	6
O=C(CNCc1ccncc1)Nc1cc(S(=O)(=O)N2CCCCC2)ccc1Cl	6	-15	26	-5	-17	5
CC(=O)Nc1ccc2nc(-c3cccs3)[nH]c2c1	6	-8	-19	-3	-4	nt
COc1ccccc1C(=O)NCC(=O)NCCc1ccc(Cl)cc1	8	-22	nt	-13	-35	nt
COc1ccc(NC(=O)NCCCN2CCC(Cc3ccccc3)CC2)cc1	9	-1	-26	13	0	8
O=C(Cn1c(=O)oc2ccccc21)NCc1ccco1	14	4	-6	18*	-10	11
CCOC(=O)N1CCN(S(=O)(=O)CCNC(=O)c2ccc(OC)cc2)CC1	5	-5	nt	nt	-24	nt
O=C(NNC(=O)c1ccccc1O)c1ccc(Cl)c(S(=O)(=O)N2CCc3ccccc32)c1	62*	57*	nt	nt	40*	nt
CCc1cccc(N=c2c([N+](=O)[O-])nn(-c3ccc4c(c3)OCCO4)n2O)c1	17	-22	-53	3	-37	6
CSc1cccc(NC(=O)Nc2ccc(Cl)cc2)c1	51*	81*	-10	0	49*	13
CCOc1ccc(N=Nc2c(=O)[nH]n3c(=O)c4c([nH]c23)CCCC4)cc1	14	-5	6	-12	-11	10
CCOC(=O)COc1ccccc1/C=C\[N+](=O)[O-]	19	20	-64	5	-7	92*
OC1(c2ccc(F)cc2)CN(c2ccccc2)C2=[N+]1CCS2 (stereo unspecified)	22	-21	10	-2	-12	8
CCOC(=O)/C(C#N)=C1/C=CN(C)C(C)=N1	14	1	25	-3	-19	8
Cc1c2cc[n+](CCN3CCCCC3)cc2c(C)c2c1[nH]c1ccc(O)cc12	nt	nt	14	nt	nt	51*
O=C(NNC(=O)c1cccc([N+](=O)[O-])c1)c1ccncc1	46*	-6	0	0	-5	10
CCN1CCN(c2ccc(S(=O)(=O)N3CCCCC3)cc2NC(=O)Cc2ccc(Cl)c(Cl)c2)CC1	19	74*	nt	nt	45	nt
CCc1ccc2c(c1)N(C[C@H](C)CN(C)C)c1ccccc1S2	nt	nt	-13	nt	nt	44*
COC(=O)c1c(C)nc2nonc2c1N	65*	5	-8	-9	-4	9
CCc1nnc2n1N=C(c1ccc([N+](=O)[O-])cc1)CS2	56*	-11	-4	-11	-12	9
CC(C)C[C@H](NC(=O)c1nc[nH]c1C(=O)NC1CCN(C(=O)OC(C)(C)C)CC1)C(=O)OCc1ccccc1	26	34*	-16	-33	-17	7
